Reference: PMC7658073 (Clinical Pharmacokinetics, 2020)
Like-named read-outs stand apart in the source and are kept apart here. Marks after values point to notes of the source that are not given here.

Tests used:
[1] = Human mass balance study; assay type: in vivo; settings: 14C-labeled vericiguat 5 mg oral
In short: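 Open-label, non-randomized, non-placebo-controlled study in six healthy male volunteers. Single oral solution of 5 mg [14C]-labelled test compound given fasting. Urine and feces collected up to 336 h and total radioactivity measured as % of dose, summarized descriptively as mean (range). Plasma components expressed as share of total radioactivity AUC.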

[2] = Phase I DDI study with mefenamic acid; assay type: in vivo, human
[3] = molecular target: T1, OATP1B3 (Homo sapiens, UniProt Q9NPD5); test: Substrate properties towards OATP1B3; assay type: in vitro ADME
T1 sequence (Q9NPD5 1-702): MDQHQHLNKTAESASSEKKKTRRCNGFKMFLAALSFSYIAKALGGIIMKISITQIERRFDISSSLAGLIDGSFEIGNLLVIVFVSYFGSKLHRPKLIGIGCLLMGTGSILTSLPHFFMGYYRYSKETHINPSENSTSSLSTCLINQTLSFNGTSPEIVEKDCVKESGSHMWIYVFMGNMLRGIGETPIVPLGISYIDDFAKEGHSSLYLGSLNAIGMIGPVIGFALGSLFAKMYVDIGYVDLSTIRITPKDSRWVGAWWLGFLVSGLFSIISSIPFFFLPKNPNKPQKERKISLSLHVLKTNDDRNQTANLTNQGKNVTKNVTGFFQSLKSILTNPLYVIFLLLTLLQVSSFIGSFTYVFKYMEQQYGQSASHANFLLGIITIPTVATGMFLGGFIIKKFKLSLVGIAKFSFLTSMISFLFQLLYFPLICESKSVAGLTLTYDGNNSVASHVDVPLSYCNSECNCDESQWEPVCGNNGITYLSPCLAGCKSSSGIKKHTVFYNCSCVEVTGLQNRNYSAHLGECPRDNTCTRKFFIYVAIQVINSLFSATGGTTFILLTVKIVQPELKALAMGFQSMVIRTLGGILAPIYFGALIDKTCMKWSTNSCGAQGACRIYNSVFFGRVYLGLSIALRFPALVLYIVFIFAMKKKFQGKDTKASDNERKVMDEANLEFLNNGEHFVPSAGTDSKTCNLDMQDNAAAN

[4] = molecular target: T2, UGT1A1 (Homo sapiens, UniProt P22309); test: Inhibitory potency towards UGT isoforms; assay type: in vitro ADME
T2 sequence (P22309 26-533): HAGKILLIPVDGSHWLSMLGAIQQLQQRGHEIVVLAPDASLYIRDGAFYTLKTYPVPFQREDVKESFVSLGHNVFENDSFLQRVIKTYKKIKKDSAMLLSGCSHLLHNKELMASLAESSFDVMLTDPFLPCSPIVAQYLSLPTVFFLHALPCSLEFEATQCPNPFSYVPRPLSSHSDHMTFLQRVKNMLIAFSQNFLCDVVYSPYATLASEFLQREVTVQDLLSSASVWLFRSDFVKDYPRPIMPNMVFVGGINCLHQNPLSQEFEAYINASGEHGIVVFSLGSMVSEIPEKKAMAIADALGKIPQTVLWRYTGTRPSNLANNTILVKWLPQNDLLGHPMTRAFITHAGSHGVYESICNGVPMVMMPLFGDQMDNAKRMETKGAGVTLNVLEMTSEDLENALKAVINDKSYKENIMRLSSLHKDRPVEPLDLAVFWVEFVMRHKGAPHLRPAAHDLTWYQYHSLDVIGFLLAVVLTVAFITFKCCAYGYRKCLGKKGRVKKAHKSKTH

[5] = molecular target: T3, UGT1A4 (Homo sapiens, UniProt P22310); test: Inhibitory potency towards UGT isoforms: UGT1A4; assay type: in vitro ADME
T3 sequence (P22310 29-534): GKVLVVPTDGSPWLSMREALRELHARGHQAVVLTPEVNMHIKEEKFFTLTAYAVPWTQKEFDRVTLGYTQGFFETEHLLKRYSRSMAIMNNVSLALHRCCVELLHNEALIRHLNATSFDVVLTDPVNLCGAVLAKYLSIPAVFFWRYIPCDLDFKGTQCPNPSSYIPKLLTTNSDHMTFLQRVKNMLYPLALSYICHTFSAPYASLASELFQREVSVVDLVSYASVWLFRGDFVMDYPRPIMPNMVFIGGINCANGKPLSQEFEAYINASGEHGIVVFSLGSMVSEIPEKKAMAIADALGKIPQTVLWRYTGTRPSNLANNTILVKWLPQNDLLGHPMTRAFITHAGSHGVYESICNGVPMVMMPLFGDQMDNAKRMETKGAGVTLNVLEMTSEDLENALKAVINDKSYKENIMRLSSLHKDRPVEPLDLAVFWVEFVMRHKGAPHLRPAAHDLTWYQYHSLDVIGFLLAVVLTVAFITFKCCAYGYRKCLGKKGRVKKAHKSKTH

[6] = molecular target: T1, OATP1B3; test: Inhibitory potency towards OATP1B3; assay type: in vitro ADME
[7] = system: CYP1A2; test: CYP induction in cultured human hepatocytes: CYP1A2; assay type: in vitro ADME; settings: three donors, up to 10,000 μg/L (23.5 µM)
[8] = All phase I studies in healthy volunteers; assay type: in vivo, human
In short: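 Healthy male volunteers, excluding regular medication, interacting foods/beverages or supplements, and non-adherence to smoking rules. All study drugs given orally. Tolerability recorded as treatment-emergent adverse events. Non-compartmental PK: AUC0–∞ by linear-log trapezoid plus extrapolation from the terminal log-linear slope; Cmax and trough read directly. Log-transformed parameters compared by ANOVA to give geometric mean ratios with 90% CIs.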

[9] = multiple oral doses vericiguat 2.5 mg 2 h prior to sacubitril/valsartan; cited from earlier work
[10] = serum albumin main binding component; ref data on file; cited from earlier work
[11] = cited from earlier work
[12] = cited from earlier work; remark: listed apart in the source
[13] = system: major cytochrome P450 (CYP) isoforms; settings: human liver microsomes; cited from earlier work
[14] = % of dose, listed as vericiguat
[15] = with mefenamic acid vs vericiguat 2.5 mg SD alone, fed

Share of total radioactivity AUC in human plasma [1]: 27%
Excretion in feces (range) ([1]; % of dose): 42.6 (38.3–46.5) %
Excretion in urine (range) ([1]; % of dose): 9.0 (6.1–16.1) %
Total excretion of analyte (urine plus feces) (range) ([1]; % of dose): 51.6 (46.0–62.6) %
Excretion in feces (range) [1, 14]: 43%
Excretion in urine (range) [1, 14]: 9.0%
Radioactivity excreted via feces ([1]; % of dose, mean (range)): 45.2 (40.1–49.9) %
Radioactivity excreted via urine ([1]; % of dose, mean (range)): 53.1^b (49.9–56.1) %
Increase in AUC of vericiguat ([2]; inhibition of UGT1A9 by mefenamic acid): 20%
AUC of vericiguat, point estimate of treatment ratio [2, 15]: 1.197
Cmax of vericiguat, point estimate of treatment ratio [2, 15]: 0.967
Substrate of OATP1B3 [3]: not a substrate
IC50 [4]: > 50 µM
IC50 [5]: > 50 µM
IC50 [6]: ~30 µM
Induction of CYP1A2 [7]: no significant induction
Changes in vericiguat exposure in the phase I DDI studies ([8]; all ten DDI studies): ≤ 30%
Structure (SMILES): COC(=O)Nc1c(N)nc(-c2nn(Cc3ccccc3F)c3ncc(F)cc23)nc1N [Vericiguat]
Tolerability ([8]; healthy volunteers, all phase I studies): generally well tolerated
Effect on seated blood pressure [9]: no additional effect
Plasma protein binding [10]: approximately 98%
Clearance ([11]; healthy volunteers): 1.6 L/h
Clearance ([11]; patients with HFrEF): 1.3 L/h
Variability in steady-state AUC ([11]; population PK model, patients with HFrEF): about 30%
Increase in AUC after administration with food compared to without ([12]; vericiguat alone): approximately 44%
Increase in Cmax after administration with food compared to without ([12]; vericiguat alone): ~41%
Geometric coefficient of variation in AUC ([12]; with food): 19%
Oral bioavailability ([12]; with food): 93%
Geometric coefficient of variation in AUC ([12]; without food): 41%
Inhibitory effects on major cytochrome P450 (CYP) isoforms [13]: no inhibitory effects
